In publication PMC7670640 (Pharmacology Research & Perspectives, 2020):

Test: Single ascending dose part
Format: in vivo, human
Conditions: for AUC / Cmax / Tmax / half-life: human, plasma, oral
How it was run: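 Healthy men received a single oral dose of test compound after a moderate-fat meal (~600 calories, ~30% from fat). Plasma was taken from ~2 mL whole blood and assayed by HPLC-MS/MS. Cmax, tmax, AUC0-∞, AUC0-24 and terminal half-life came from standard noncompartmental analysis. Dose proportionality was assessed with a power model and ANOVA.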

C=C(C)[C@@H]1CC[C@]2(NCCN3CCS(=O)(=O)CC3)CC[C@]3(C)[C@H](CC[C@@H]4[C@@]5(C)CC=C(C6=CC[C@@](CF)(C(=O)O)CC6)C(C)(C)[C@@H]5CC[C@]43C)[C@@H]12 [GSK3640254]
dose‐proportionality of Cmax and AUC (1‐ to 700‐mg single dose range): approximately dose‐proportional increase in exposure
AUC (1 mg): 57 ng·h/mL
Cmax (1 mg): 5 ng/mL
Tmax (1 mg, tmax, median (range), single dose 1 mg, N = 6): 3.5 h
AUC (3 mg): 329 ng·h/mL
Cmax (3 mg): 14 ng/mL
half-life (3 mg, t1/2, geometric mean (%CVb), single dose 3 mg, N = 6): 20.5 h
Tmax (3 mg, tmax, median (range), single dose 3 mg, N = 6): 4.5 h
AUC (10 mg): 1230 ng·h/mL
Cmax (10 mg): 47 ng/mL
Tmax (10 mg, tmax, median (range), single dose 10 mg, N = 6): 3.5 h
AUC (30 mg): 2990 ng·h/mL
Cmax (30 mg): 130 ng/mL
Tmax (30 mg, tmax, median (range), single dose 30 mg, N = 6): 4 h
AUC (100 mg): 8540 ng·h/mL
Cmax (100 mg): 372 ng/mL
Tmax (100 mg, tmax, median (range), single dose 100 mg, N = 6): 3.8 h
AUC (200 mg): 15000 ng·h/mL
Cmax (200 mg): 579 ng/mL
Tmax (200 mg, tmax, median (range), single dose 200 mg, N = 6): 3 h
AUC (400 mg): 43000 ng·h/mL
Cmax (400 mg): 1880 ng/mL
Tmax (400 mg, tmax, median (range), single dose 400 mg, N = 6): 3.3 h
AUC (700 mg): 39700 ng·h/mL
Cmax (700 mg): 1720 ng/mL
Tmax (700 mg, tmax, median (range), single dose 700 mg, N = 6): 3.3 h
half-life (estimated half‐life, single‐ and multiple‐dose administration after a moderate‐calorie and ‐fat breakfast): 21.2 to 28.4 h
half-life (half‐life, abstract summary of the FTIH study): ~24 h
half-life (mean half‐life, 10‐ to 700‐mg single doses): ~24 h
Tmax (median tmax, after administration, range across doses): 3 to 4.5 h
change in exposure from 400 to 700 mg (single dose): no increase in exposure from 400 to 700 mg
time detectable in plasma (single dose 1 and 3 mg): up to 48 hours
time detectable in plasma (single dose 10‐700 mg): up to 96 hours
